Fewer than 10 of roughly 200,000 compounds were called active. Not all results are given here. A number with no mark means an inactive call.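 How the source made its calls: active means activation factor at least 2 at 20 µM; inactive means the rest.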

Chain of Alkaline phosphatase, tissue-nonspecific isozyme (Homo sapiens) (P05186 whole entry, looked up): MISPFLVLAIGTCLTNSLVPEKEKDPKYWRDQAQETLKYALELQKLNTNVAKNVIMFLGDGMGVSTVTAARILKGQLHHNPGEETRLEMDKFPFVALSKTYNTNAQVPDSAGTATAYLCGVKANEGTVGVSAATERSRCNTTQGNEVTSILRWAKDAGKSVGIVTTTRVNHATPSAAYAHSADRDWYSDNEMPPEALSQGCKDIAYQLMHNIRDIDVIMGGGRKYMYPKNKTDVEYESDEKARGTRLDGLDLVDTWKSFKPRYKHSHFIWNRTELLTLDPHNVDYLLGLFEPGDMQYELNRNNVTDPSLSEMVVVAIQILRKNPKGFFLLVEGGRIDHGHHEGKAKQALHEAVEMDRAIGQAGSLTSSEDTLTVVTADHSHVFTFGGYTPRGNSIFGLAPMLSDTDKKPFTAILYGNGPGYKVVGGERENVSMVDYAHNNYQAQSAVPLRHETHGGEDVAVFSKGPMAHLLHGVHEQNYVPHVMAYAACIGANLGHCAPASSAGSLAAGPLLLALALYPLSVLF

In this test the target is Alkaline phosphatase, tissue-nonspecific isozyme (Homo sapiens) (UniProt P05186). The experiment in a line: activation of human TNAP, high DEA acceptor – biochemical, luminescence, uHTS, primary screen (AID 1136). As to conditions: purified TNAP, CDP-star luminescence, 1 M DEA, 30 min; at 20 µM; hits give high values; 0 = EDTA background, 1 = DMSO-only activity. The essentials:
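Test system – human TNAP · Doses – 20 µM single point · Incubation – 30 min, room temperature · Signal – luminescent substrate turnover signal · Read-out basis – activation factor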
Take `COc1ccc(/C=N/NC(=O)c2ccncc2)cc1CN1CCCc2ccccc21`: the activation factor is 1.

Turning to `CCCc1nc2c([nH]1)C(c1cccnc1)C(C#N)=C(N)O2` (stereo not drawn), the activation factor is 1.

For `CN1CCN(CC(=O)Nc2cccc([N+](=O)[O-])c2)CC1`, the activation factor is 1.

In the case of `C=CS(=O)c1sc(Cl)c(N2CCOCC2)c1[N+](=O)[O-]` (stereo not drawn), the activation factor was 1.

Regarding `CN(C)C(CNC(=O)c1ccc(S(=O)(=O)NCc2ccco2)cc1)c1ccccc1` (stereo not drawn), the activation factor is 1.

Regarding `COc1ccc(N2C(=O)CC(Nc3ccc(F)cc3)C2=O)c([N+](=O)[O-])c1` (stereo not drawn), the activation factor is 1.

`O=C1OC(/C=C/c2ccccc2)=NC/1=C/c1ccco1`: the activation factor was 1.

Regarding `Cc1ccc(O)c(-c2cc(C(=O)NCc3ccccc3)[nH]n2)c1`, the activation factor is 2.3 (active).

In the case of `O=C(CCNC(=O)c1ccc([N+](=O)[O-])cc1)Nc1ccccc1N1CCOCC1`, the activation factor is 1.

On to `O=[N+]([O-])c1cc(S(=O)(=O)CCCN2CCOCC2)ccc1F`, for which the activation factor is 1.

For the compound `O=C(N/N=C/c1ccc(OCC2COCCO2)cc1)c1ccc(Br)cc1` (stereo not drawn), the activation factor is 1.

For the compound `COc1ccc(C)cc1NC(=O)NCc1ccccn1`, the activation factor was 1.

For the compound `CC(NC(=O)c1cccc2ccccc12)c1ccc2c(c1)CCCC2` (stereo not drawn), the activation factor was 1.

Consider `Cc1ccc2[nH]c(C(=O)O)c(NC(=O)c3ccccc3[N+](=O)[O-])c2c1`, for which the activation factor was 1.

For the compound `O=C(O)c1ccc2c3c(cccc13)C(=O)N(OS(=O)(=O)c1ccccc1)C2=O`, the activation factor was 1.

In the case of `Cc1cccc(C)c1OCC(=O)NC(Cc1c[nH]c2ccccc12)C(=O)O` (stereo not drawn), the activation factor is 0.9.

With `COC(=O)CC1=NN(c2ccccc2)C(=O)C1`, the activation factor was 1.

For `CCOC(=O)c1cccc(NC(=O)CCOc2ccccc2)c1`, the activation factor is 1.

For the compound `C=CCN1C(=O)C(Cc2ccc(OCC)cc2)SC1=Nc1ccc(C(=O)O)cc1` (stereo not drawn), the activation factor was 1.

Consider `O=C(O/N=C(/c1ccccc1)c1ccncc1)c1ccccc1[N+](=O)[O-]`, for which the activation factor is 1.1.

Take `CCOc1c2ccc(C(=O)NC3CCCc4ccccc43)cc2nn1CC` (stereo not drawn): the activation factor is 1.

As for `Cc1cccc(C)c1NC(=O)Nc1ccccc1-n1ccnc1`, the activation factor was 1.1.

For `CCCCC(=O)NCc1ccc(F)cc1`, the activation factor was 1.1.

Turning to `O=C(CN1CCN(c2ccc(O)cc2)CC1)NC1CCCc2ccccc21` (stereo not drawn), the activation factor was 1.

For the compound `Cc1cccc(Nc2nc3c(S(=O)(=O)c4ccccc4)nnn3c3ccccc23)c1C`, the activation factor was 1.1.

Turning to `CCOc1ccc(C(=O)NCCCN2CCCC2=O)cc1`, the activation factor was 1.

As for `Cc1cccc(NC(=O)CN2C(=O)c3ccccc3C2=O)c1C`, the activation factor was 1.

Regarding `Cc1cccc(N2CCN(c3ccc(C(N)=O)cc3[N+](=O)[O-])CC2)c1C`, the activation factor was 1.

Turning to `CC(CC(=O)N1CCN(c2ccccc2)CC1)c1ccccc1` (stereo not drawn), the activation factor is 1.

Turning to `Oc1cccc(C2c3[nH]c4ccccc4c3CCN2Cc2cnn(-c3ccccc3)c2)c1` (stereo not drawn), the activation factor is 1.

Regarding `Cc1nn(C)cc1C(=O)Nc1ccccc1Br`, the activation factor was 1.

As for `Cc1[nH]c2ccccc2c1/C=C(/C#N)C(=O)NC(C)C`, the activation factor was 1.

Turning to `CN1CCN(/N=C/c2ccc(C#N)cc2)CC1`, the activation factor is 1.

In the case of `O=C(Oc1cccc(O)c1)C1CCCCC1`, the activation factor was 1.

Turning to `COc1ccc(NS(=O)(=O)c2cc(NC(=O)/C=C/c3cc(OC)c(OC)c(OC)c3)ccc2N2CCCCC2)cc1`, the activation factor is 1.

Turning to `Cc1cc([N+](=O)[O-])nn1CC(=O)Nc1ccc(Cc2ccncc2)cc1`, the activation factor was 1.

With `O=C(NCCc1ccccc1)C1CCC(Cn2c(=O)c3ccccc3n(Cc3cccnc3)c2=O)CC1` (stereo not drawn), the activation factor was 0.9.

Turning to `COC(=O)c1ccc(-n2cnc3ccccc32)nc1`, the activation factor was 1.

For `CCC(C)(C)C1CCC(=NNC(=O)c2ccc(Br)o2)CC1` (stereo not drawn), the activation factor was 1.1.

Regarding `Cc1ccc(C2(C(F)(F)F)N=C3Sc4cc(C)cc(C)c4N3C(=O)N2)cc1` (stereo not drawn), the activation factor is 1.

Regarding `CC1CCCN(S(=O)(=O)c2ccc(N(C(=O)c3cnccn3)C(C(=O)NC3CCCCC3)c3cccs3)cc2)C1` (stereo not drawn), the activation factor is 0.9.

In the case of `COCCCNC(=O)Cn1c(=O)n(Cc2ccccc2Cl)c(=O)c2cc(OC)c(OC)cc21`, the activation factor is 1.

In the case of `N#Cc1cnn2cc(CCN3CCOCC3)c(-c3ccc(F)cc3)nc12`, the activation factor is 1.

Take `Cc1nnsc1C(=O)N/N=C/c1cccc(C(F)(F)F)c1`: the activation factor is 1.

Take `CCOC(=O)c1sc(/N=C/C2=C(O)CC(C)(C)CC2=O)c(C(=O)OCC)c1C`: the activation factor is 1.

Regarding `O=C(NCc1nnc(SCC(=O)N2CCCc3ccccc32)o1)c1ccccc1F`, the activation factor was 1.

Turning to `Cc1ccc(CNC(=O)c2ccccc2CCc2ccccc2)cc1`, the activation factor was 1.1.

For `CC1=C(C)CC(C(=O)NC(C)CCc2ccccc2)C(C(=O)O)C1` (stereo not drawn), the activation factor is 1.

As for `COC(=O)CCSc1cc([N+](=O)[O-])cc2c1c(C1OCCS1)nn2-c1ccccc1` (stereo not drawn), the activation factor was 1.

On to `Cc1cc(N2CCOCC2)nc(-c2ccc(Br)cc2)n1`, for which the activation factor was 1.

As for `COc1ccc(-c2nn(-c3ccccc3)cc2CN2CCCO2)c(F)c1`, the activation factor is 1.1.

`CCOC(=O)C(NC(C)=O)C(=O)Nc1ccc(OC)cc1` (stereo not drawn): the activation factor is 1.1.

Turning to `COc1ccc(OC)c(C2C3=C(N=c4s/c(=C\c5cccc(O)c5)c(=O)n42)c2ccccc2CC3)c1` (stereo not drawn), the activation factor is 0.9.

In the case of `Cc1ccc(NS(=O)(=O)c2ccc(C)c(NC(=O)COc3ccc4ccccc4c3)c2)c(C)c1`, the activation factor is 1.

As to `Cc1c(NC(=S)NC(=O)CCc2ccccc2)c(=O)n(-c2ccccc2)n1C`, the activation factor is 1.1.

On to `CC1CCC(C(C)C)C(=O)/C1=C\c1ccc(NC(=O)CCC(=O)O)cc1` (stereo not drawn), for which the activation factor was 1.1.

As for `Nc1nc(NC(=O)/C=C/c2ccccc2)nn1-c1ccccc1`, the activation factor is 1.

For `CCCCC(CC)CNC(=O)C(=O)C1C(=O)Nc2ccccc21` (stereo not drawn), the activation factor was 1.

Take `Cc1ccc(O)c(-c2cc(C(=O)Nc3c(C)n(C)n(-c4ccccc4)c3=O)[nH]n2)c1`: the activation factor was 1.

`CCOC(=O)C1=NOC(Cn2cc(C(C)=O)c(=O)[nH]c2=O)C1` (stereo not drawn): the activation factor was 1.

In the case of `COc1ccc(-c2[nH]ncc2CN(C)Cc2cccnc2)c(F)c1`, the activation factor is 1.

Turning to `Cc1cc(C)n(-c2ccc(C(=O)O)cc2[N+](=O)[O-])n1`, the activation factor is 1.

In the case of `C=CCc1ccc(OCC(O)CN2CCN(Cc3ccccc3)CC2)c(OC)c1` (stereo not drawn), the activation factor is 1.

For the compound `Cc1ccc(NC(=S)N(CCN2CCCCC2)Cc2ccco2)cc1C`, the activation factor is 1.

As for `COc1ccc(C(=O)Nc2ccc(NC(=O)C(C)C)nc2)cc1`, the activation factor is 1.1.

Turning to `O=S(=O)(Nc1ncccn1)c1ccc(NS(=O)(=O)c2cccc(Cl)c2Cl)cc1`, the activation factor is 1.

As to `CCCCN(CC)C(=S)Nc1ccc2nc3n(c(=O)c2c1)CCCCC3`, the activation factor was 1.

In the case of `N#CCOc1ccc(C2=NO[C@@H]3[C@@H]4C[C@@H]([C@H]5C(=O)N(c6ccc7c(c6)OCO7)C(=O)[C@@H]45)[C@H]23)cc1`, the activation factor is 1.

As for `CCCNS(=O)(=O)c1ccc(CCC(=O)N2CCCC2)cc1`, the activation factor was 1.1.

Turning to `C=CCOC(=O)C1=C[C@@H](c2ccccc2)C[C@@H](OCc2ccc(CO)cc2)O1`, the activation factor is 1.1.

On to `CCN(CC)CCCNC(=O)c1ccc2c(=O)n(Cc3ccc4c(c3)OCO4)c(=S)[nH]c2c1`, for which the activation factor was 1.

With `Cc1cccc(NC(=O)/C=C/c2ccc3c(c2)OCO3)n1`, the activation factor is 1.

Consider `N=C1C(c2nc3ccccc3[nH]2)=C(O)CN1NC(=O)c1c[nH]c2ccccc12`, for which the activation factor was 1.1.

For `Cc1ccc(S(=O)(=O)NNC(=O)Nc2cccc3ccccc23)cc1`, the activation factor was 1.

With `O=C(CSCC(=O)Nc1cccc([N+](=O)[O-])c1)Nc1ccccc1`, the activation factor was 1.

In the case of `Clc1ccc(-n2nnnc2-c2cnc(-c3ccccn3)nc2-c2cccs2)cc1`, the activation factor was 1.

Consider `CC(=O)N1CCc2cc(Br)cc(S(=O)(=O)CCC(=O)Nc3c(C)n(C)n(-c4ccccc4)c3=O)c21`, for which the activation factor is 1.

Regarding `CCN(CC)C(=O)Oc1ccc(OC(=O)N(CC)CC)cc1`, the activation factor is 1.1.

In the case of `COc1ccc(C(=O)NC(=S)Nc2ccc(Cl)cn2)cc1OC`, the activation factor is 1.1.

Take `C=CCN(C(=O)c1cc(C)cc(C)c1)C1(C(=O)Nc2ccccc2)CCN(C(C)C)CC1`: the activation factor is 1.

Take `COc1cccc(CC2(CO)CCN(Cc3cnc(-c4cccc(C)c4)nc3)CC2)c1`: the activation factor is 1.1.

As for `COc1cc(OC)nc(S(C)(=O)=O)n1`, the activation factor was 1.

For `COc1ccc(N2CCN(C(=O)CNS(=O)(=O)c3ccc(C)c(C)c3)CC2)cc1`, the activation factor is 1.1.

With `CC(Sc1nncn1C)C(=O)Nc1cc(C(F)(F)F)ccc1N1CCOCC1` (stereo not drawn), the activation factor was 1.

For `Cc1cc(C)cc(OCC(=O)Nc2ccc(S(=O)(=O)Nc3ccccn3)cc2)c1`, the activation factor is 1.

For `O=C1C2C3C=CC(C3)C2C(=O)N1c1ccc(-c2nc3ccccc3c(=O)o2)cc1` (stereo not drawn), the activation factor is 1.

`CCc1ccc(CN(C)Cc2nc(Cc3ccccc3)no2)nc1`: the activation factor was 1.1.

Turning to `COC(=O)C1CCN(CC(N)=O)CC1`, the activation factor was 1.1.

Consider `CC1=CC2=NC(=O)CC(C)(C(=O)N(CC(=O)NC(C)(C)C)Cc3ccccc3)N2C=C1` (stereo not drawn), for which the activation factor was 1.1.

As for `Cc1ccc(NC(=O)c2csc3c2CCCC3)cc1`, the activation factor is 1.

As to `COc1ccccc1C(=O)Nn1c(-c2cccs2)nc2ccccc2c1=O`, the activation factor is 1.

On to `CCn1c(COc2ccccc2)nnc1SCC(=O)NCc1ccco1`, for which the activation factor was 1.

Consider `CCCc1c(C)nc2c(Br)cccc2c1Cl`, for which the activation factor was 1.

Consider `CC(=O)c1cccc(NC(=O)[C@@H](NC(N)=O)C(C)C)c1`, for which the activation factor is 1.

For the compound `O=c1cc(CO)oc(C(Nc2cccc([N+](=O)[O-])c2)c2ccccn2)c1O` (stereo not drawn), the activation factor is 1.

Consider `COc1ccc(NC(=O)c2sc(N)nc2-c2ccccc2)cc1`, for which the activation factor is 1.

With `Cc1ccnc(NC(=O)c2ccco2)n1`, the activation factor is 1.

`O=C(C1=C[C@H](c2coc3ccccc3c2=O)C[C@H](OCc2ccc(CO)cc2)O1)N1CCN(Cc2ccccc2)CC1`: the activation factor is 1.

Values taken from PubChem BioAssay AID1136 (Sanford-Burnham Center for Chemical Genomics, 2008).
